Results collected from several papers.
Protocols differ between the studies behind these lines.
ABHD6: Monoacylglycerol lipase ABHD6 (ABHD6, Homo sapiens, UniProt Q9BV23)
CASP8: Caspase-8 (CASP8, Homo sapiens, UniProt Q14790)

CN(C)C(=O)Oc1nsnc1N1CCCCC1  inhibition (ABHD6; enzyme activity; inhibitor; fluorescence; 1 µM; lysate): 10%
N=C(N)c1ccc2cc(OC(=O)c3ccc(N=C(N)N)cc3)ccc2c1  inhibition (CASP8; enzyme activity; inhibitor; 10 µM): 0%
COc1ccc(S(=O)(=O)N2CCCCC2)cc1C  inhibition (D(4) dopamine receptor (DRD4, Homo sapiens, UniProt P21917); ligand displacement; radioligand; 10 µM): < 30%
CN(C)C(=O)COC(=O)Cc1ccc(OC(=O)c2ccc(NC(=N)N)cc2)cc1  inhibition (CASP8; enzyme activity; inhibitor; 10 µM): 0%
O=C1N=C(N2CCCCN2)S/C1=C\c1ccc(F)cc1O  inhibition (5-hydroxytryptamine receptor 5A (HTR5A, Homo sapiens, UniProt P47898); ligand displacement; radioligand; 10 µM): < 10%
CCOC(=O)c1ccc(OC(=O)CCCCCNC(=N)N)cc1  inhibition (CASP8; enzyme activity; inhibitor; 10 µM): 1%
C#Cc1n[nH]c2c(-c3cn([C@@H](C)c4ccccn4)c(=O)[nH]c3=O)cc(F)cc12  inhibition (RAC-beta serine/threonine-protein kinase (AKT2, Homo sapiens, UniProt P31751); enzyme activity; inhibitor; 0.1 µM): 3.8%
CN(CCN1CCC(OC(=O)Nc2ccccc2-c2ccccc2)CC1)C(=O)c1ccc(CN2CCC(C(N)=O)CC2)cc1  inhibition (Histamine H2 receptor (Cavia porcellus, UniProt P47747); ligand displacement; radioligand; 1 µM): 22%
Cn1cc(-c2cccc(N3CCc4c(sc5c4CC(C)(C)C5)C3=O)c2CO)cc(Nc2ccncn2)c1=O  inhibition (Mast/stem cell growth factor receptor Kit (KIT, Homo sapiens, UniProt P10721, V654A); enzyme activity; inhibitor; 1 µM): -7%
COc1ccccc1N(C)C(=O)Oc1nsnc1N1CCCCC1  inhibition (ABHD6; enzyme activity; inhibitor; fluorescence; 1 µM; lysate): 11%
c1ccc(C(NCCNC(c2ccccc2)c2ccccc2)c2ccccc2)cc1  inhibition (D(4) dopamine receptor (DRD4, Homo sapiens, UniProt P21917, del265-296); cell-free assay; 10 µM): 10%
CCN(CC)CCCC[C@H](NC(=O)[C@H](CC(C)C)NC(=O)[C@H](C)NC(=O)[C@H](Cc1ccccc1)NC(=O)c1ccc(C(C)(C)C)cc1)C(=O)N[C@@H](CO)C(=O)OC  inhibition (Neurotensin receptor type 1 (NTSR1, Homo sapiens, UniProt P30989); ligand displacement; radioligand; 10 µM): -10%
Cn1cc(-c2cc(F)cc(N3CCn4c(cc5c4CCCC5)C3=O)c2CO)cc(Nc2ccc(N3CCN(C4COC4)CC3)cn2)c1=O  inhibition (Beta-adrenergic receptor kinase 1 (GRK2, Homo sapiens, UniProt P25098); enzyme activity; inhibitor; 0.1 µM): -1%
